Legend:
Format in all cases: functional
HL-60(TB) = test: Growth inhibition of human HL-60(TB) cells after 48 hrs by sulforhodamine B assay; conditions: HL-60, 48 h
Outline: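 NCI 60-cell-line panel run over a five-log dose range. GI50 is reported as the log of the molar concentration giving 50% net cell-growth inhibition, from dose-response against untreated controls. Where that effect was not reached within the concentration interval, the highest tested concentration was used in the calculation.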

K562 = test: Growth inhibition of human K562 cells after 48 hrs by sulforhodamine B assay; conditions: K562, 48 h
Outline: (§1)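 NCI 60-cell-line main test over a five-log dose range. GI50 is the molar concentration giving half-growth inhibition, reported as log molar. Subpanel values are median GI50 across that subpanel's lines. Where 50% inhibition was not reached within the tested interval, the highest tested concentration was used.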

A549 = test: Growth inhibition of human A549 cells after 48 hrs by sulforhodamine B assay; conditions: A549, 48 h; outline: as §1
NCI-H460 = test: Growth inhibition of human NCI-H460 cells after 48 hrs by sulforhodamine B assay; conditions: NCI-H460, 48 h; outline: as §1
COLO 205 = test: Growth inhibition of human COLO205 cells after 48 hrs by sulforhodamine B assay; conditions: COLO 205, 48 h; outline: as §1
KM12 = test: Growth inhibition of human KM12 cells after 48 hrs by sulforhodamine B assay; conditions: KM12, 48 h; outline: as §1
SF-295 = test: Growth inhibition of human SF295 cells after 48 hrs by sulforhodamine B assay; conditions: SF-295, 48 h; outline: as §1
SNB-19 = test: Growth inhibition of human SNB19 cells after 48 hrs by sulforhodamine B assay; conditions: SNB-19, 48 h
Outline: (§2)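 NCI 60-cell-line main screen across nine tumor types, with five log dose range per compound. GI50 is the molar concentration giving half growth inhibition, reported as the log of the molar concentration that inhibits 50% net cell growth.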

LOX IMVI = test: Growth inhibition of human LOXIMVI cells after 48 hrs by sulforhodamine B assay; outline: as §1
Malme-3M = test: Growth inhibition of human MALME-3M cells after 48 hrs by sulforhodamine B assay; outline: as §1
SK-MEL-2 = test: Growth inhibition of human SK-MEL-2 cells after 48 hrs by sulforhodamine B assay; conditions: SK-MEL-2, 48 h; outline: as §1
SK-MEL-28 = test: Growth inhibition of human SK-MEL-28 cells after 48 hrs by sulforhodamine B assay; conditions: SK-MEL-28, 48 h; outline: as §1
OVCAR-3 = test: Growth inhibition of human OVCAR-3 cells after 48 hrs by sulforhodamine B assay; conditions: OVCAR-3, 48 h; outline: as §1
OVCAR-4 = test: Growth inhibition of human OVCAR4 cells after 48 hrs by sulforhodamine B assay; conditions: OVCAR-4, 48 h; outline: as §1
SN12C = test: Growth inhibition of human SN12C cells after 48 hrs by sulforhodamine B assay; outline: as §2
MCF7 = test: Growth inhibition of human MCF7 cells after 48 hrs by sulforhodamine B assay; conditions: MCF7, 48 h; outline: as §1
T47D = test: Growth inhibition of human T47D cells after 48 hrs by sulforhodamine B assay; outline: as §2
[1] = Growth inhibition of human colon cancer cell after 48 hrs by sulforhodamine B assay; conditions: Cancer cell lines
Outline: (§3)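 Subpanel median growth inhibitory concentration: the average sensitivity of each tumor-type subpanel of the NCI 60-cell-line panel, derived from per-cell-line GI50 values. GI50 values came from a five log dose range and are expressed as log molar concentration for 50% net growth inhibition.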

[2] = Growth inhibition of human ovarian cancer cell after 48 hrs by sulforhodamine B assay; conditions: Cancer cell lines; outline: as §3
[3] = Growth inhibition of human prostate cancer cell after 48 hrs by sulforhodamine B assay; conditions: Cancer cell lines; outline: as §3
CCRF-CEM = test: Growth inhibition of human CCRF-CEM cells after 48 hrs by sulforhodamine B assay; outline: as §1
EKVX = test: Growth inhibition of human EKVX cells after 48 hrs by sulforhodamine B assay; outline: as §1
NCI-H322M = test: Growth inhibition of human NCI-H322M cells after 48 hrs by sulforhodamine B assay; outline: as §1
HCT-15 = test: Growth inhibition of human HCT15 cells after 48 hrs by sulforhodamine B assay; conditions: HCT-15, 48 h; outline: as §1
U-251 = test: Growth inhibition of human U251 cells after 48 hrs by sulforhodamine B assay; conditions: U-251, 48 h; outline: as §2
OVCAR-8 = test: Growth inhibition of human OVCAR8 cells after 48 hrs by sulforhodamine B assay; conditions: OVCAR-8, 48 h; outline: as §1

CC(NC(=O)Nc1cc(Cl)ccc1Cl)(C(F)(F)F)C(F)(F)F
GI50 (HL-60(TB)): 17.4 µM | GI50 (K562): 5.89 µM | GI50 (A549): 5.62 µM | GI50 (NCI-H460): 5.75 µM | GI50 (COLO 205): 4.17 µM | GI50 (KM12): 4.37 µM | GI50 (SF-295): 3.47 µM | GI50 (SNB-19): > 100 µM | GI50 (LOX IMVI): 7.76 µM | GI50 (Malme-3M): 17.8 µM | GI50 (SK-MEL-2): 12.3 µM | GI50 (SK-MEL-28): > 100 µM | GI50 (OVCAR-3): 4.17 µM | GI50 (OVCAR-4): 10.7 µM | GI50 (SN12C): 8.71 µM | GI50 (MCF7): 11.7 µM | GI50 (T47D): 3.47 µM | GI50 [1]: 7.08 µM | GI50 [2]: 24 µM | GI50 [3]: 5.75 µM

CCC(NC(=O)Nc1cc(Cl)ccc1Cl)(C(F)(F)F)C(F)(F)F
GI50 (CCRF-CEM): 4.07 µM | GI50 (HL-60(TB)): 4.17 µM | GI50 (K562): 3.55 µM | GI50 (A549): 3.47 µM | GI50 (EKVX): 3.16 µM | GI50 (NCI-H322M): 1.78 µM | GI50 (NCI-H460): 2.19 µM | GI50 (COLO 205): 1.82 µM | GI50 (HCT-15): 4.07 µM | GI50 (KM12): 4.07 µM | GI50 (SF-295): 3.47 µM | GI50 (SNB-19): 4.68 µM | GI50 (U-251): 2.95 µM | GI50 (LOX IMVI): 4.07 µM | GI50 (Malme-3M): 8.13 µM | GI50 (SK-MEL-2): 2.19 µM | GI50 (SK-MEL-28): 12 µM | GI50 (OVCAR-3): 3.09 µM | GI50 (OVCAR-4): 5.62 µM | GI50 (OVCAR-8): 5.25 µM | GI50 (SN12C): 2.82 µM | GI50 (MCF7): 7.24 µM | GI50 [1]: 4.68 µM | GI50 [2]: 5.5 µM | GI50 [3]: 3.16 µM

Reference: ChEMBL document CHEMBL1287654, “Anticancer activity of N-bis(trifluoromethyl)alkyl-N'-(polychlorophenyl) and N'-(1,2,4-triazolyl) ureas” (2010)
